The nature of series [1]: Inhibition of trypsin-like activity of rabbit 20S proteasome. Also on record: species or system Oryctolagus cuniculus. The essentials:
(§1)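 Purified rabbit muscle 20S proteasome at 1.4 nM final. T-L used the same buffer without SDS and Boc-LRR-AMC. Serial dilutions were preincubated 5 min at 37 °C. AMC fluorescence ex 390/em 460 nm.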

The species named for series [2] is Oryctolagus cuniculus. Briefly: Inhibition of chymotrypsin-like activity of rabbit 20S proteasome assessed as enzyme activity recovery 12 hrs after dialysis. The essentials:
(§2)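 Rabbit 20S proteasome (1.4 nM final) was incubated 1 h at ambient temperature with compound or DMSO (0.1% final) in 20 mM HEPES pH 7.3, 0.5 mM EDTA, 0.05% Triton X-100, 0.035% SDS (SDS omitted for T-L). Mixtures were dialysed (MWCO 12-14000) against assay buffer at ambient temperature. Samples taken at 0, 1, 2, 5, 24 h (some also 12 h) for site activity, normalised to DMSO controls.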

Series [3] can be described thus: Inhibition of caspase-like activity of rabbit 20S proteasome. Also on record: species or system Oryctolagus cuniculus. The essentials: as §1
Series [4] can be described thus: Stability in 20 mM HEPES buffer assessed as beta-lactone hydrolysis rate at pH 7.3 at 37 degC.
Series [5] is described as follows: Inhibition of chymotrypsin-like activity of rabbit 20S proteasome. Details: species or system Oryctolagus cuniculus. The essentials: as §1
Series [6] is filed under the species Oryctolagus cuniculus. Briefly: Inhibition of chymotrypsin-like activity of rabbit 20S proteasome assessed as enzyme activity recovery 24 hrs after dialysis. The essentials: as §2
Series [7] is described as follows: Inhibition of trypsin-like activity of human 20S proteasome assessed as release of free AMC substrate by fluorimetry based kinetic assay.
Series [8] in a line: Inhibition of chymotrypsin-like activity of yeast 20S proteasome. Also on record: species or system Saccharomyces cerevisiae. The essentials: (§3)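 Purified yeast 20S proteasome in 75 mM Tris-HCl pH 7.8 with 0.02% SDS. Serial compound dilutions were preincubated 5 min at 37 °C, then substrate was added: Suc-LLVY-AMC at 20 µM final (CT-L), Z-LLE-AMC (C-L), or Bz-VGR-AMC with SDS omitted (T-L). Cleaved AMC read at ex 390/em 460 nm.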

Series [9] in a line: Inhibition of trypsin-like activity of yeast 20S proteasome. Also on record: species or system Saccharomyces cerevisiae. The essentials:
as §3

For series [10], the species on record is Homo sapiens. The series is described as follows: Inhibition of trypsin-like activity of human 20S proteasome assessed as inactivation rate by fluorimetry based kinetic assay.
The species named for series [11] is Oryctolagus cuniculus. Briefly: Inhibition of trypsin-like activity of rabbit 20S proteasome assessed as enzyme activity recovery 24 hrs after dialysis. The essentials:
as §2

A short description of series [12]: Inhibition of caspase-like activity of human 20S proteasome assessed as release of free AMC substrate by fluorimetry based kinetic assay.
Series [13] is described as follows: Inhibition of chymotrypsin-like activity of human 20S proteasome.
Series [14] is filed under the species Homo sapiens. Briefly: Inhibition of caspase-like activity of human 20S proteasome assessed as inactivation rate by fluorimetry based kinetic assay.
Series [15] can be described thus: Inhibition of chymotrypsin-like activity of human 20S proteasome assessed as release of free AMC substrate by fluorimetry based kinetic assay.
Series [16] is filed under the species Homo sapiens. The series is described as follows: Inhibition of trypsin-like activity of human 20S proteasome assessed as enzyme activity recovery 12 hrs after dialysis.
Series [17] is described as follows: Inhibition of caspase-like activity of human 20S proteasome.
Series [18] can be described thus: Inhibition of caspase-like activity of yeast 20S proteasome. Also on record: species or system Saccharomyces cerevisiae. The essentials:
as §3

For series [19], the species on record is Homo sapiens. Briefly: Inhibition of chymotrypsin-like activity of human 20S proteasome assessed as inactivation rate by fluorimetry based kinetic assay.
Series [20] is filed under the species Oryctolagus cuniculus. Briefly: Inhibition of caspase-like activity of rabbit 20S proteasome assessed as enzyme activity recovery 24 hrs after dialysis. The essentials:
as §2

The nature of series [21]: Inhibition of trypsin-like activity of human 20S proteasome.
Series [22] is filed under the species Homo sapiens. The series is described as follows: Inhibition of chymotrypsin-like activity of human 20S proteasome assessed as enzyme activity recovery 12 hrs after dialysis.
The species named for series [23] is Homo sapiens. Briefly: Inhibition of caspase-like activity of human 20S proteasome assessed as enzyme activity recovery 12 hrs after dialysis.
The species named for series [24] is Oryctolagus cuniculus. The series is described as follows: Inhibition of caspase-like activity of rabbit 20S proteasome assessed as enzyme activity recovery 12 hrs after dialysis. The essentials: as §2
For series [25], the species on record is Oryctolagus cuniculus. Briefly: Inhibition of trypsin-like activity of rabbit 20S proteasome assessed as enzyme activity recovery 12 hrs after dialysis. Summed up: as §2

These results are taken from ChEMBL document CHEMBL1142546 (J Med Chem, 2008).

By IC50 is commonly meant the concentration at which inhibition is half-maximal. A low value points to greater potency. One may read the half-life as the time in which the quantity being followed falls by half. A word on the Ki: it is the dissociation constant of the complex between target and ligand, obtained from inhibition or displacement.

Activity calls are given as the source filed them. No cut-off for these calls is given here. Bounds are passed on as bounds.

In the case of `CCC[C@H]1C(=O)N[C@@]2([C@@H](O)[C@@H]3C=CCCC3)C(=O)O[C@@]12C`, the results for the IC50 in series [1], in series [3] and in series [5] were 1100 nM, 1200 nM and 24 nM, respectively. The outcome in the series listed under Oryctolagus cuniculus [2] was inactive. For the same molecule, the half-life in [4] was 2.85 h.

With `C[C@H]1C(=O)N[C@@]2([C@@H](O)[C@@H]3C=CCCC3)C(=O)O[C@@]12C`, the IC50 in series [1] stood at 370 nM; in series [3] it was 460 nM; in series [5], 7.5 nM. Besides, the outcome in the series listed under Oryctolagus cuniculus [2] was inactive. Also, the half-life in [4] was 1.58 h.

As to `CN(C)c1cccc2c(S(=O)(=O)OCC[C@H]3C(=O)N[C@@]4([C@@H](O)[C@@H]5C=CCCC5)C(=O)O[C@@]34C)cccc12`, the 50% inhibitory concentration (IC50) in series [1] is 12 nM; in series [3], 90 nM; in series [5], 3 nM. Also, the half-life in [4] turned out to be 2.98 h.

For `Cc1ccc(S(=O)(=O)OCC[C@H]2C(=O)N[C@@]3([C@@H](O)[C@@H]4C=CCCC4)C(=O)O[C@@]23C)cc1`, the values for the IC50 in series [1], in [3] and in [5] were 9.9 nM, 127 nM and 2.5 nM, respectively. Also, the half-life in series [4] worked out at 1.25 h. Further, the result in the series listed under Oryctolagus cuniculus [6] was Active.

On to `C[C@@]12OC(=O)[C@]1([C@@H](O)[C@@H]1C=CCCC1)NC(=O)[C@@H]2CCOS(C)(=O)=O`, for which the 50% inhibitory concentration (IC50) was 65 nM in series [1], 870 nM in series [3] and 4.3 nM in series [5]. For the same molecule, in [4], the half-life worked out at 0.983 h. Moreover, the result in the series filed under Oryctolagus cuniculus [6] was Active.

With `C[C@@]12OC(=O)[C@]1([C@@H](O)[C@@H]1C=CCCC1)NC(=O)[C@@H]2CCBr` [BROMOSALINOSPORAMIDE], the results for the IC50 in series [1], in [3] and in [5] were 14 nM, 290 nM and 2.6 nM, respectively. In addition, the half-life in series [4] came out at 1.33 h.

In the case of `C[C@@]12OC(=O)[C@]1([C@@H](O)[C@@H]1C=CCCC1)NC(=O)[C@@H]2CCF` [FLUOROSALINOSPORAMIDE], the half-life in [4] was 1.32 h. Further, the result in the series listed under Oryctolagus cuniculus [6] was Active. Moreover, the midpoint of inhibition in [5], the IC50, lay at 9.2 nM.

`C[C@@]12OC(=O)[C@]1([C@@H](O)[C@@H]1C=CCCC1)NC(=O)[C@@H]2CCI` [IODOSALINOSPORAMIDE]: the half-inhibitory concentration (IC50) amounted to 13 nM in series [1], 410 nM in series [3] and 2.8 nM in [5]. Moreover, the half-life in series [4] was 1.53 h.

In the case of `C[C@@]12OC(=O)[C@]1([C@@H](O)[C@@H]1C=CCCC1)NC(=O)[C@@H]2CCCl` [MARIZOMIB], the inhibitory constant (Ki) was 97 nM in series [7], over 1000 nM in series [12] and 23 nM in series [15]. Also, the half-maximal inhibitory concentration (IC50) in series [8] worked out at 2 nM; in series [9], 59 nM; in [13], 3.5 nM; in series [17], 430 nM; in series [18] it was 2600 nM; in series [21], 28 nM. In addition, the Activity is 0.003 s⁻¹ in the series listed under Homo sapiens [10], over 0.02 s⁻¹ in the series filed under Homo sapiens [14] and 0.01 s⁻¹ in the series filed under Homo sapiens [19]. The outcome in the series listed under Oryctolagus cuniculus [11], in the series listed under Homo sapiens [16], in the series listed under Oryctolagus cuniculus [20], in the series filed under Oryctolagus cuniculus [6], in the series filed under Homo sapiens [22] and in the series filed under Homo sapiens [23] was Active. The half-life in series [4] worked out at 1.28 h.

With `CC[C@H]1C(=O)N[C@@]2([C@@H](O)[C@@H]3C=CCCC3)C(=O)O[C@@]12C` [SALINOSPORAMIDE B], the half-inhibitory concentration (IC50) in [8] is 16 nM; in series [9], 1040 nM; in series [1] it was 610 nM; in series [18], over 20000 nM. The outcome in the series listed under Oryctolagus cuniculus [2], in the series filed under Oryctolagus cuniculus [24] and in the series listed under Oryctolagus cuniculus [25] was inactive. Also, the half-life in series [4] came to 3.17 h.

Regarding `C[C@@]12OC(=O)[C@@]1([C@@H](O)[C@@H]1C=CCCC1)NC(=O)[C@@H]2CCO` [hydroxysalinosporamide A], the IC50 was determined as 1200 nM in series [1], 1200 nM in series [3] and 14 nM in series [5]. Further, the outcome in the series filed under Oryctolagus cuniculus [2] was inactive. Besides, the half-life in [4] is 1.42 h.
